Source: ChEMBL document CHEMBL5107959, “Structure-activity relationships of valine, tert-leucine, and phenylalanine amino acid-derived synthetic cannabinoid receptor agonists related to ADB-BUTINACA, APP-BUTINACA, and ADB-P7AICA” (RSC Med Chem, 2022)
pEC50, pKi: −log10 of the molar value.

Key:
[1] = target: T1, Cannabinoid receptor 1 (Homo sapiens, UniProt P21554); assay: Displacement of [3H]-CP55940 from human CB1 receptor expressed in human HEK293-EBNA cells incubated for 60 mins by radioligand competitive binding assay based liquid scintillation counter; format: cell-based
T1 sequence (P21554 whole entry): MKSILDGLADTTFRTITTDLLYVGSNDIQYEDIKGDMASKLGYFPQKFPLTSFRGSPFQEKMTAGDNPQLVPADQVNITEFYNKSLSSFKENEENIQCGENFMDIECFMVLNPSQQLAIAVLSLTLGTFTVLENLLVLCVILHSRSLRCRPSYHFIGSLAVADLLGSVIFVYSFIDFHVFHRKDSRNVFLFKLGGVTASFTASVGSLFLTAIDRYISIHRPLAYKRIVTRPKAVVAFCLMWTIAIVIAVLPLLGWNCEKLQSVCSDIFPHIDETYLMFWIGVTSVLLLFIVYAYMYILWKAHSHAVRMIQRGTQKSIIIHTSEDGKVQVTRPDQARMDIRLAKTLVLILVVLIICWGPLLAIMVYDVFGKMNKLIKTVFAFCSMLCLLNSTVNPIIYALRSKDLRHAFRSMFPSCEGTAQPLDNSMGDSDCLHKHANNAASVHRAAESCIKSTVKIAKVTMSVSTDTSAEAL

[2] = target: T2, Cannabinoid receptor 2 (Homo sapiens, UniProt P34972); assay: Displacement of [3H]-CP55940 from N-terminal 3HA-tagged human CB2 receptor expressed in human HEK293-EBNA cells incubated for 60 mins by radioligand competitive binding assay based liquid scintillation counter; format: cell-based
T2 sequence (P34972 whole entry): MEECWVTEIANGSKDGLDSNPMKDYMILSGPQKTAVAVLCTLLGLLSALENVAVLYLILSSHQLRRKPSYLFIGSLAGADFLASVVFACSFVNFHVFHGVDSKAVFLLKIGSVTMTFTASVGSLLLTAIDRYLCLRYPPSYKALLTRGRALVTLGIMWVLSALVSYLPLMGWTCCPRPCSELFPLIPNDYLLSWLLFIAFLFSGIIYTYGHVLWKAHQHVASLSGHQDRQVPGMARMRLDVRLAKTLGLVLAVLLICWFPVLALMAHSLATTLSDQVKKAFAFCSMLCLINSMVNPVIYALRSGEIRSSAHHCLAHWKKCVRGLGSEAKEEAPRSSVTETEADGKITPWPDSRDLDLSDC

[3] = target: T1, Cannabinoid receptor 1; assay: Agonist activity at human CB1 receptor expressed in mouse AtT20 cells incubated for 60 mins by FLIPR membrane potential assay; format: functional, cell-based
[4] = target: T2, Cannabinoid receptor 2; assay: Agonist activity at human CB2 receptor expressed in mouse AtT20 cells incubated for 60 mins by FLIPR membrane potential assay; format: functional, cell-based
[5] = target: T1, Cannabinoid receptor 1; assay: Agonist activity at human CB1 receptor expressed in mouse AtT20 cells assessed as maximal agonist effect by measuring fluorescence at 10 uM incubated for 60 mins by FLIPR membrane potential assay relative to CP55940; format: functional, cell-based
Procedure, shortened: (§1)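 AtT20 FlpIn cells stably expressing human CB1 or CB2, plated overnight in L-15 with 1% FBS. Loaded 60 min at 37 °C with FLIPR blue membrane potential dye, pH 7.4 buffer. Fluorescence (ex 530/em 565 nm) read every 2 s; 2 min baseline, then drug added. Change in fluorescence versus baseline minus vehicle (DMSO 0.1%/BSA 0.01% final), normalised to 1 μM CP55,940. Response taken at 10 μM where <50% change.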

[6] = target: T2, Cannabinoid receptor 2; assay: Agonist activity at human CB2 receptor expressed in mouse AtT20 cells assessed as maximal agonist effect by measuring fluorescence at 10 uM incubated for 60 mins by FLIPR membrane potential assay relative to CP55940; format: functional, cell-based; conditions: filed as agonist; procedure, shortened: as §1
[7] = target: T1, Cannabinoid receptor 1; assay: Agonist activity at CB1 receptor (unknown origin) expressed in human HEK293T cells co-expressing beta-arrestin2 assessed as beta-arrestin2 recruitment using furimazine as substrate by Nano-Glo live cell reagent assay; format: functional, cell-based; conditions: for pEC50: read-out: EC50
Procedure, shortened: (§2)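 βarr2 recruitment by NanoBiT split-luciferase complementation in HEK293T stably expressing CB1-βarr2 or CB2-βarr2. Nano-Glo Live Cell reagent (furimazine) equilibrated 10 min before compound, then luminescence monitored continuously 2 h. Stocks in methanol, diluted in MeOH/Opti-MEM. EC50 from four-parameter logistic fit. Duplicates in ≥3 independent experiments.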

[8] = target: T2, Cannabinoid receptor 2; assay: Agonist activity at CB2 receptor (unknown origin) expressed in human HEK293T cells co-expressing beta-arrestin2 assessed as beta-arrestin2 recruitment using furimazine as substrate by Nano-Glo live cell reagent assay; format: functional, cell-based; procedure, shortened: as §2
[9] = target: T1, Cannabinoid receptor 1; assay: Agonist activity at CB1 receptor (unknown origin) expressed in human HEK293T cells co-expressing beta-arrestin2 assessed as beta-arrestin2 recruitment by measuring maximal luminescence using furimazine as substrate at 100 uM by Nano-Glo live cell reagent assay relative to CP55940; format: functional, cell-based
Procedure, shortened: (§3)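 βarr2 recruitment by NanoBiT split-luciferase complementation in HEK293T stably expressing CB1-βarr2 or CB2-βarr2. Cells seeded on poly-D-lysine overnight, washed into Opti-MEM. Nano-Glo Live Cell reagent (furimazine) equilibrated 10 min, then compound added and luminescence followed 2 h. […] Value read at highest tested concentration, 100 μM. Duplicates, ≥3 independent experiments.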

[10] = target: T2, Cannabinoid receptor 2; assay: Agonist activity at CB2 receptor (unknown origin) expressed in human HEK293T cells co-expressing beta-arrestin2 assessed as beta-arrestin2 recruitment by measuring maximal luminescence using furimazine as substrate at 100 uM by Nano-Glo live cell reagent assay relative to CP55940; format: functional, cell-based; conditions: filed as agonist; procedure, shortened: as §3
[11] = Toxicity in C57BL/6J mouse assessed as reduction in body temperature at 10 mg/kg,ip measured after 2.5 hrs by radio-biotelemetry analysis; format: organism-based; conditions: in vivo
Procedure, shortened: (§4)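 Male C57BL/6J mice (four per cohort) fitted with intraperitoneal biotelemetry transmitters, 10 days' recovery. Compound in EtOH/polysorbate 80/saline (5:5:90) given i.p. at 10 μL/g after baseline vehicle injection; escalating doses 0.03 to 10 mg/kg, one every three days.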

[12] = Toxicity in C57BL/6J mouse assessed as reduction in body temperature at 0.1 mg/kg,ip measured after 2.5 hrs by radio-biotelemetry analysis; format: organism-based; conditions: in vivo; procedure, shortened: as §4
[13] = target: T1, Cannabinoid receptor 1; assay: Agonist activity at human CB1 receptor expressed in mouse AtT20 cells at 10 uM incubated for 60 mins by FLIPR membrane potential assay; format: functional, cell-based; procedure, shortened: as §1
[14] = Toxicity in C57BL/6J mouse assessed as reduction in body temperature upto 10 mg/kg,ip measured after 2.5 hrs by radio-biotelemetry analysis; format: organism-based; conditions: in vivo; procedure, shortened: as §4

SMILES: CCCCCn1cc(C(=O)c2cccc3ccccc23)c2ccccc21
- pKi [1]: 8.59
- pKi [2]: 8.02
- pEC50 [3]: 7.74
- pEC50 [4]: 7.66
- Emax ([5]; filed as agonist): 116%
- Emax [6]: 87%
- pEC50 [7]: 7.45
- pEC50 [8]: 8.14
- Emax ([9]; filed as agonist): 310%
- Emax [10]: 58%

SMILES: CCCCCn1cc(C(=O)N[C@H](C(N)=O)C(C)(C)C)c2cccnc21
- pKi [1]: 8.40
- pKi [2]: 7.69
- pEC50 [3]: 8.24
- pEC50 [4]: 8.15
- Emax [6]: 108%
- pEC50 [7]: 6.83
- pEC50 [8]: 7.65
- Emax ([9]; filed as agonist): 544%
- Emax [10]: 102%
- Activity [11]: Non-Toxic

SMILES: CCCCn1cc(C(=O)N[C@H](C(N)=O)C(C)C)c2cccnc21
- pKi [1]: 6.30
- pKi [2]: 6.05
- pEC50 [3]: 5.83
- pEC50 [4]: 6.69
- Emax ([5]; filed as agonist): 104%
- Emax [6]: 100%
- pEC50 [7]: < 4.22
- pEC50 [8]: 5.34
- Emax ([9]; filed as agonist): 44%
- Emax [10]: 88%

SMILES: CCCCn1cc(C(=O)N[C@@H](Cc2ccccc2)C(N)=O)c2ccccc21
- pKi [1]: 6.51
- pKi [2]: 6.83
- pEC50 [3]: 5.29
- pEC50 [4]: 7.40
- Emax ([5]; filed as agonist): 93%
- Emax [6]: 92%
- pEC50 [7]: 4.81
- pEC50 [8]: 6.68
- Emax ([9]; filed as agonist): 50%
- Emax [10]: 76%

SMILES: CCCCCn1cc(C(=O)N[C@H](C(N)=O)C(C)C)c2cccnc21
- pKi [1]: 7.31
- pKi [2]: 6.60
- pEC50 [3]: 7.00
- pEC50 [4]: 7.33
- Emax ([5]; filed as agonist): 112%
- Emax [6]: 93%
- pEC50 [7]: 5.38
- pEC50 [8]: 6.16
- Emax ([9]; filed as agonist): 278%
- Emax [10]: 70%

SMILES: CCCCn1nc(C(=O)N[C@H](C(N)=O)C(C)C)c2ccccc21
- pKi [1]: 8.93
- pKi [2]: 8.19
- pEC50 [3]: 8.13
- pEC50 [4]: 8.38
- Emax ([5]; filed as agonist): 114%
- Emax [6]: 103%
- pEC50 [7]: 6.73
- pEC50 [8]: 7.86
- Emax ([9]; filed as agonist): 622%
- Emax [10]: 91%

SMILES: CCCCn1nc(C(=O)N[C@H](C(N)=O)C(C)(C)C)c2ccccc21
- pKi [1]: 9.52
- pKi [2]: 9.04
- pEC50 [3]: 9.17
- pEC50 [4]: 8.39
- Emax ([5]; filed as agonist): 113%
- Emax [6]: 101%
- pEC50 [7]: 7.72
- pEC50 [8]: 8.75
- Emax ([9]; filed as agonist): 728%
- Emax [10]: 83%
- Activity [12]: Toxic

SMILES: CCCCn1cc(C(=O)N[C@H](C(N)=O)C(C)C)c2ccccc21
- pKi [1]: 7.91
- pKi [2]: 7.11
- pEC50 [3]: 7.28
- pEC50 [4]: 7.55
- Emax ([5]; filed as agonist): 107%
- Emax [6]: 106%
- pEC50 [7]: 5.48
- pEC50 [8]: 6.55
- Emax ([9]; filed as agonist): 390%
- Emax [10]: 94%

SMILES: CCCCn1cc(C(=O)N[C@H](C(N)=O)C(C)(C)C)c2cccnc21
- pKi [1]: 7.81
- pKi [2]: 7.39
- pEC50 [3]: 7.06
- pEC50 [4]: 7.68
- Emax ([5]; filed as agonist): 117%
- Emax [6]: 103%
- pEC50 [7]: 5.54
- pEC50 [8]: 6.92
- Emax ([9]; filed as agonist): 406%
- Emax [10]: 85%

SMILES: CCCCn1cc(C(=O)N[C@@H](Cc2ccccc2)C(N)=O)c2cccnc21
- pKi [1]: 6.27
- pKi [2]: 5.66
- pEC50 [4]: 6.50
- Emax [5]: 19%
- Emax [6]: 79%
- pEC50 [7]: < 5.98
- EC50 ([7]; read-out: pEC50 (converted)): 1050 nM
- pEC50 [8]: 5.44
- Emax [9]: < 5%
- Emax [10]: 53%
- Activity [13]: < 50%

SMILES: CCCCn1cc(C(=O)N[C@H](C(N)=O)C(C)(C)C)c2ccccc21
- pKi [1]: 8.87
- pKi [2]: 8.88
- pEC50 [3]: 8.22
- pEC50 [4]: 8.22
- Emax ([5]; filed as agonist): 115%
- Emax [6]: 103%
- pEC50 [7]: 6.86
- pEC50 [8]: 8.35
- Emax ([9]; filed as agonist): 756%
- Emax [10]: 92%

SMILES: CCCCn1nc(C(=O)N[C@@H](Cc2ccccc2)C(N)=O)c2ccccc21
- pKi [1]: 7.60
- pKi [2]: 7.40
- pEC50 [3]: 6.79
- pEC50 [4]: 8.17
- Emax ([5]; filed as agonist): 95%
- Emax [6]: 99%
- pEC50 [7]: 5.93
- pEC50 [8]: 7.77
- Emax ([9]; filed as agonist): 216%
- Emax [10]: 71%
- Activity [14]: Toxic

SMILES: CCCCCn1cc(C(=O)N[C@@H](Cc2ccccc2)C(N)=O)c2cccnc21
- pKi [1]: 6.36
- pKi [2]: 6.10
- pEC50 [4]: 6.42
- Emax [5]: 30%
- Emax [6]: 78%
- pEC50 [7]: < 4.00
- pEC50 [8]: 6.12
- Emax [9]: 6%
- Emax [10]: 52%
- Activity [13]: < 50%
